# Experimental data pooled from the literature.
# Observed: DPPH scavenging
Structure (SMILES),method,time,notes,IC50
O=C1O[C@H]([C@@H](O)CO)C(O)=C1O,absorbance,30 min,,90.1 µM
CCOC(=O)C1=C(CCl)NC(=O)NC1c1cccc(F)c1 (centres unmarked),,,,179 µM
O=C1O[C@H]([C@@H](O)CO)C(O)=C1O,absorbance,30 min,dark,30.8 µM
Cc1ccc(NC(=O)CSc2nc3ccccc3cc2C=Nn2c(S)nnc2-c2ccccc2)cc1,,,,120 µM
CCOC(=O)C1=C(CSC2=NCCS2)NC(=O)NC1c1ccc(OC)cc1 (centres unmarked),,,,139 µM
O=C(O[C@@H]1COC(=O)c2cc(O)c(O)c(O)c2-c2c(cc(O)c(O)c2O)C(=O)O[C@H]1[C@@H]1OC(=O)c2cc(O)c(O)c(O)c2-c2c(O)c(O)c(O)c3c2C(=O)O[C@H]1[C@@H]3O)c1cc(O)c(O)c(O)c1,absorbance,,,5.37 µg/mL
O=c1c(O)c(-c2ccc(O)c(O)c2)oc2cc(O)cc(O)c12,,,,18.6 µM
COc1cccc(C2NCCc3cc(O)c(O)cc32)c1O (centres unmarked),absorbance,30 min,dark,6.49 µM
CCOC(=O)C1=C(CCl)NC(=O)NC1c1cccc(OC)c1 (centres unmarked),,,,86.7 µM
Cc1ccccc1NC(=O)CSc1nc2ccccc2cc1C=Nn1c(S)nnc1-c1ccccc1,,,,131 µM
CCOC(=O)C1=C(CSC2=NCCS2)NC(=O)NC1c1ccc(F)cc1F (centres unmarked),,,,137 µM
CCCCCCCCCCCCCCCC1NCCc2cc(O)c(O)cc21 (centres unmarked),absorbance,30 min,dark,37.3 µM
C=C(C)[C@@H]1CC[C@]2(C)CC[C@]3(C)[C@H](CC[C@@H]4[C@@]5(C)CC[C@H](O)C(C)(C)[C@@H]5CC[C@]43C)[C@@H]12,absorbance,,,18.6 µg/mL
CCCCCCCCCCCCCCCCCCc1ccc(O)cc1,,,,204 µM
COc1cc(C2NCCc3cc(O)c(O)cc32)cc(OC)c1O (centres unmarked),absorbance,30 min,dark,11.2 µM
CCOC(=O)C1=C(CCl)NC(=O)NC1c1cccc(Cl)c1 (centres unmarked),,,,104 µM
CCCCCC1NCCc2cc(O)c(O)cc21 (centres unmarked),absorbance,30 min,dark,63 µM
CCOC(=O)C1=C(CCl)NC(=O)NC1c1ccccc1 (centres unmarked),,,,207 µM
O=C1O[C@H]([C@@H](O)CO)C(O)=C1O,,,,9.1 µg/mL
CCCCCCCCCCC1NCCc2cc(O)c(O)cc21 (centres unmarked),absorbance,30 min,dark,60.7 µM
